# Shown are actives, neighbours in structure and some others; about 5.9% of the full set was active somewhere.
# PTK2B oligo ant: blocks oligomerization of human Pyk2 in cells; Q293 cells, Pyk2 FERM NanoBiT luminescence; active compounds read low; z-score (the deposit names both 25 µM and 10 µM); 0.83% of 99,000 active;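 active = Z-score of -3 or lower, scaled per plate to the spread of control and sample wells; inactive = z-score above -3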;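 note: negative z-score means lost luminescence so less FERM oligomerization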
# DAT uptake mod: changed human dopamine transporter uptake under cocaine IC80 | Q01959 | LLC-PK1 hDAT cells, [14C]-dopamine uptake with cocaine IC80; actives deviate in either direction | B-score at 10 µM | 1.3% of 110,000 active | AID 449768;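 active = Z score or B-score, a plate-position-corrected score, falls beyond the plate's 99.7% confidence bounds, in either direction; inactive = both scores lie inside the 99.7% bounds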;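 note: scored against the spread of the other compound wells on the same plate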
# Measles CPE: protection of cells from measles virus; Measles virus-infected cells, CPE protection, absorbance; protection (pct of control), % at 4 µM; AID 841; 1.5% of 140,000 active; in the data active = protection mostly above about 24%, no sharp cut-off; inactive = mostly below about 26%
# Phagocyt inh: macrophage phagocytosis inhibition | inhibition, % at 5 µM | 0.07% of 110,000 active | J774A.1 macrophage IgG-bead phagocytosis, imaging;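 active = inhibition above the mean of the plate negative controls plus 5 SD, cut at about 13% in these data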;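 note: phagocytic index as fraction of beads internalized from green versus red external bead signal; plate controls were DMSO negative control for no effect and cytochalasin-D positive control for full effect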
# Cav32 inh: blocks human Cav3.2 T-type calcium channel. 4% of 100,000 active. Cav3.2-expressing cells, Fluo-4 calcium fluorescence FDSS; active compounds read low. O95180. B-score at 10 µM. AID 449739;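 active = single-dose well whose peak fluorescence ratio is a statistical outlier from its plate by either plate-standardised score or position-corrected B-score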
# Target sequence (O95180 whole entry, looked up): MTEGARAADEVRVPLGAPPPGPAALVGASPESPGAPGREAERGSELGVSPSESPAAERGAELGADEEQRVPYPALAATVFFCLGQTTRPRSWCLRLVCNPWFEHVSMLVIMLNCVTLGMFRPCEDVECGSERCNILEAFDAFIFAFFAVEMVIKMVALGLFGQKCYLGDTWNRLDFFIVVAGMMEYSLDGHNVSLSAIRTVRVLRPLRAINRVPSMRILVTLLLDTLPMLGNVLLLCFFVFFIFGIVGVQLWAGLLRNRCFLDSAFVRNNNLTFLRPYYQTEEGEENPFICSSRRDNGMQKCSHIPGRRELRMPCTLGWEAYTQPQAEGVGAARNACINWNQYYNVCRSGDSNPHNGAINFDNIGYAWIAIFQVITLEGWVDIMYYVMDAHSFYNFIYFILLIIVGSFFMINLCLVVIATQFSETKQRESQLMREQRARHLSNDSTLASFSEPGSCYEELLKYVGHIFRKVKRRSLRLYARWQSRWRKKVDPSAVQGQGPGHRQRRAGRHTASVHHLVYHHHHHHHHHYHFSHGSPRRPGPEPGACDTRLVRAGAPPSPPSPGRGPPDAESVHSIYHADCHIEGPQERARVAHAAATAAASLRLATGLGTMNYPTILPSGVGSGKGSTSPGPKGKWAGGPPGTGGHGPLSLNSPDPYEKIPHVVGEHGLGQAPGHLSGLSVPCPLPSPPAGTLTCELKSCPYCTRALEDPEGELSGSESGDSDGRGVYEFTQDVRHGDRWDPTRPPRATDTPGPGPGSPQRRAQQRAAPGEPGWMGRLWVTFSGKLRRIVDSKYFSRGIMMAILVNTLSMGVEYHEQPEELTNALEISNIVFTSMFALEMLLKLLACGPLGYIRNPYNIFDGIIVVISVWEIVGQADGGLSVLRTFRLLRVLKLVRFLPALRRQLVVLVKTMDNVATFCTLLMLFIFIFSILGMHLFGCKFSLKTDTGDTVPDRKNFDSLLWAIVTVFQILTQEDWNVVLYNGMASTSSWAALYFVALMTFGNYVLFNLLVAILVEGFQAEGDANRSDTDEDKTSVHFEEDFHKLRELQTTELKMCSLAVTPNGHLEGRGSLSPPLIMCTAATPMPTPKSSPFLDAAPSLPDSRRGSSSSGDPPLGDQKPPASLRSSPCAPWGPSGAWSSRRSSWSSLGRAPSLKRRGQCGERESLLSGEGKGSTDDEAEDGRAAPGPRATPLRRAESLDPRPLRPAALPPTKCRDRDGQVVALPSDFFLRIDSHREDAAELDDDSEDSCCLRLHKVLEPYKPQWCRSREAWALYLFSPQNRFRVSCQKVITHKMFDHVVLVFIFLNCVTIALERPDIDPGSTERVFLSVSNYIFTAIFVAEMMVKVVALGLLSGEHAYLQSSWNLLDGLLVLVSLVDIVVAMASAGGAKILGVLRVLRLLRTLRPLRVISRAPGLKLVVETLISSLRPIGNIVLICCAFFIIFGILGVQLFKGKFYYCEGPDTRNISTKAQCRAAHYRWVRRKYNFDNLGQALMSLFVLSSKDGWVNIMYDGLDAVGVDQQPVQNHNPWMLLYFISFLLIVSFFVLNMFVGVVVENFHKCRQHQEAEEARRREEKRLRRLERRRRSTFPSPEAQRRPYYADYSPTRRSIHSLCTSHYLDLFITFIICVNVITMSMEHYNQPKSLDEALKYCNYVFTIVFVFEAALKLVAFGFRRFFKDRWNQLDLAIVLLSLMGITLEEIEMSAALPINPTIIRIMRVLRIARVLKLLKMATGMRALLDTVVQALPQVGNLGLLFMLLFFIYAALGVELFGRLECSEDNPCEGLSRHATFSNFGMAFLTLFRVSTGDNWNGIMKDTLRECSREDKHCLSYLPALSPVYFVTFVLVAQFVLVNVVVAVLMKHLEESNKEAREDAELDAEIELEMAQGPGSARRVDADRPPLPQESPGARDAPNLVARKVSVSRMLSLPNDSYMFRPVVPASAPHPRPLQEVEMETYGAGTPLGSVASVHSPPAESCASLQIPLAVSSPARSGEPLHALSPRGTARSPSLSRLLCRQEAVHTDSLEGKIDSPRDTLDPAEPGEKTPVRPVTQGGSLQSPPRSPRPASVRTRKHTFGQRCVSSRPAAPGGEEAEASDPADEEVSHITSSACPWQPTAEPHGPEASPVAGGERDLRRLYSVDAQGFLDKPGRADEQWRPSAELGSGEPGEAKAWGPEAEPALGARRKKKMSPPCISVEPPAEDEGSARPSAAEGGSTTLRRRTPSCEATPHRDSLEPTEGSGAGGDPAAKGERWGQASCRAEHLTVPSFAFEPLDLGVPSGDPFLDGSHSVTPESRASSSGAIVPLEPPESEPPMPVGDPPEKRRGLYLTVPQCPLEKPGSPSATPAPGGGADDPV
# Rev-RRE block: inhibitors of HIV-1 Rev-RRE RNA interaction; P05866; Rev peptide-RRE RNA binding, FRET; inhibition, % at 8 µM; 0.79% of 97,000 active; AID 704;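 active = inhibition above the screen-wide mean plus 3 SD, cut at about 35% in these data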;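 note: 0% = median DMSO wells and 100% = median Neomycin B control wells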
#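 assay system = Cy5-tagged RRE RNA duplex with fluorescein-tagged Rev peptide | incubation = 5 + 15 min at 25 °C | also added = labelled Rev peptide | measure = % inhibition of FRET ratio versus controls | benchmarks = DMSO wells as 0% and neomycin B wells as 100% inhibition | measured by = FRET fluorescence readout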
# Active calls of the source: *; / = not tested or not shown; [ ] = dose if it differs, or a comment.
SMILES,PTK2B oligo ant,DAT uptake mod,Measles CPE,Phagocyt inh,Cav32 inh,Rev-RRE block
COC(=O)c1ccc(N2CCCCC2)c(NS(=O)(=O)c2ccc(C)cc2)c1,-1.6,-0.45,4,0,-3.7*,13
O=C(c1nn(Cc2ccccc2)c(=O)c2ccccc12)N1CCN(c2ccccn2)CC1,-1.4,1.8,5,-1,-5.6*,1
CCOC(=O)c1[nH]c(=O)[nH]c1CSc1nc(C)cc(C)n1,0.7,-0.16,13,-1,0.97,10
COc1cc(N2CCCC2)c(OC)cc1/C=C(/C#N)c1cccc(F)c1,-1.6,-0.42,25,0,-3,117*[fluorescence artefact?]
O=C(NCCc1ccccn1)c1cc(-c2cccc3ccccc23)nc2ccccc12,/,/,16,12,/,/
Cc1ccc(C(O)P(=O)(OC2CCCCC2)OC2CCCCC2)cc1 (stereo not given),0.63,1,11,1,-4.2*,6
O=C(O)CCC(=O)NNC(=O)c1cccc(Br)c1,/,/,59*,-12,/,/
CC(=O)c1cccc(NC(=O)CCS(=O)(=O)c2cccc3nsnc23)c1,0.33,2.5*,15,0,0.043,8
CCCNC(=O)C(Cc1ccccc1)NS(=O)(=O)c1ccc2c(c1)CCC(=O)N2 (stereo not given),/,-2.2*,14,1,-0.77,10
COc1ccccc1OCCn1c(CO)nc2ccccc21,1.5,0.94,15,0,-0.32,5
Cc1nn(C)c(C)c1CN(C)C(=O)CCCC(=O)O,1.5,0.088,10,/,0.59,3
COc1ccc(C(=O)NCc2ccccc2)cc1S(=O)(=O)N1CCCc2ccccc21,-1.4,0.012,3,/,-5.3*,10
COc1cc(/C=N/NC(=O)CC2(C)OCCCO2)ccc1OCc1ccc(Cl)cc1Cl,/,/,17,-2,/,/
CCOC(=O)C1CCCN(CC(=O)Nc2c(C(=O)OC)[nH]c3ccc(Br)cc23)C1 (stereo not given),0.82,1.1,25,1,-4.3*,7
O=c1cc(Nc2ccc3c(c2)OCCO3)[nH]c(=O)n1Cc1ccc(F)cc1,-1.9,-0.16,20,/,-3.9*,18
CCn1c2ccccc2c2cc(/C=N/n3cnnc3)ccc21,-1.6,0.0085,15,0,1.6,11
Cc1ccc(C2C(C#N)=C(N)Oc3c2sc2ccccc32)o1 (stereo not given),/,0.87,14,0,-1.6,94*[fluorescence artefact?]
CCn1c(CNC(=O)c2ccco2)nnc1SCC(=O)Nc1cc(C)c(C)cc1Br,0.01,-0.052,3,-1,0.019,9
CSc1oc(-c2ccccc2)nc1S(=O)(=O)c1ccc(C)cc1,-2.9,-0.53,13,0,1,/
CCOC(=O)c1cccnc1SCC(=O)NCc1ccccc1,2.7,0.073,16,0,0.58,-1
Cc1ccc(-n2c(SCc3ccc(C#N)cc3)nnc2-c2ccccn2)cc1,0.42,-7.7*,17,-4,0.85,5
O=c1cc(N2CCN(Cc3ccccc3)CC2)[nH]c(=O)n1Cc1ccc(F)cc1,0.63,0.3,13,-1,-1.4,6
COc1cc(OC)c2nc(C)c3c(c2c1)N(c1ccc(O)cc1)CC3,-1,/,3,/,/,4
CC(NC(=O)Cn1cnnn1)C12CC3CC(CC(C3)C1)C2 (stereo not given),0.55,-3.3*,15,0,0.41,8
O=C(c1ccc(Br)o1)N1CCN(Cc2ccc3c(c2)OCO3)CC1,2,0.52,6,-1,0.17,-1
SMILES,PTK2B oligo ant,DAT uptake mod,Measles CPE,Phagocyt inh,Cav32 inh,Rev-RRE block
O=C(OCc1nc2ccccc2[nH]1)C12CC3CC(CC(C3)C1)C2,0.22,0.26,5,/,-6.7*,7
CCc1ccc(Cn2nnc(C(=O)Nc3cccc(C)c3)c2N)cc1,/,0.94,16,0,-0.92,4
Cc1ccc(-n2c(Cc3ccccc3)nnc2SCC(=O)NNC(=O)Cc2ccccc2)cc1,0.67,1,16,/,-5.7*,-2
Fc1cccc(NC(=S)NCc2cccnc2)c1,/,/,12,-10,/,/
Cc1nn(Cc2ccccc2Cl)c(C)c1C(=O)N1CCN(c2ccccc2)CC1,0.98,-0.21,14,0,-1.7,4
Cc1ccc(-c2noc(CCC(=O)NCCc3ccccc3Cl)n2)cc1,0.62,-0.75,5,1,-2.6,14
CCSc1nnc(NC(=O)CSc2c(Cl)cccc2Cl)s1,-3.2*,1.2,9,-2,-0.23,6
O=C(Nc1nc(=S)ss1)c1ccc(Cl)cc1Cl,0.74,-0.36,13,/,-11*,0
CCN(CC)S(=O)(=O)c1cccc(-c2nnc(SCC(=O)c3cc(C)n(C4CC4)c3C)o2)c1,1.6,-5.8e-05,/,-2,0.87,/
Cc1cc(NC(=O)C(C)C)ncc1NC(=O)Cc1ccccc1,-0.58,0.031,5,-2,-4*,-2
COc1cc(C=NCC2OCCc3ccccc32)cc(OC)c1 (stereo not given),0.38,/,8,-10,/,/
CCCN(CCC)c1nc(NC2CCN(C(=O)OCC)CC2)nc(OC)n1,-1.8,2.3,18,2,-11*,-4
Cc1oc2cc(OCC(=O)O)ccc2c(=O)c1Oc1ccccc1,1.4,0.21,13,-1,-0.013,8
Cc1nc2cc3nc(C(F)(F)F)[nH]c3cc2[nH]1,/,/,11,-6,/,/
CCCCOc1ccccc1NC(=O)c1ccco1,-1.4,-0.94,2,-1,-4.5*,14
Cc1ccc2c(c1)C(O)(c1c(C)[nH]c3ccccc13)C(=O)N2 (stereo not given),-0.14,1.2,5,0,-4.1*,1
Cc1c(NC(=O)c2ccc(CN3CCc4ccccc4C3)cc2)c(=O)n(-c2ccccc2)n1C,2,-1.1,4,-1,-2.5,5
CN(C)C(=O)CCc1nc(-c2ccc(C(C)(C)C)cc2)no1,0.3,-0.46,32,/,-0.86,5
COc1ccccc1NC(=S)N(Cc1ccco1)Cc1cc2cccc(C)c2[nH]c1=O,/,/,18,-10,/,/
COCCN1C(=O)c2ccccc2C(C(=O)NCCN(C)C)C1c1ccc(F)cc1 (stereo not given),0.81,-0.37,23,0,1.1,0
S=C(NCc1ccco1)N1CCN(Cc2ccc(Cl)cc2Cl)CC1,0.23,1.9,8,/,-3.6*,-2
Cc1ccc(C(=O)c2no[n+]([O-])c2C(=O)c2ccc(C)cc2)cc1,/,/,0,-1,/,/
O=C1CN(C(=O)c2ccc(Br)o2)C(c2ccccc2)c2cc(Cl)ccc2N1 (stereo not given),/,-1.3,29,2,-4.5*,5
CCOC(=O)c1cccc(NC(=O)CSc2nnc(COc3ccccc3)n2CC)c1,0.44,-0.53,3,1,-6.1*,8
